System: Fibroblast
Assay: Multiplex assay against human fibroblast
Type: toxicity, cell-based
How it was run: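 Tubulin, mitochondrial-mass and membrane-permeability phenotypes are per cents of healthy-nucleus cells. Cells were gated by CellPathfinder machine learning into Hoechst high-intensity objects or normal cells, normal cells into healthy, pyknosed or fragmented nuclei, and pyknosed cells into mitotic or apoptotic. Before that, live cells stained at seeding with Hoechst33342, BioTracker Green Microtubule Cytoskeleton Dye, MitoTracker Red and Annexin V Alexa Fluor 680 were imaged on a CQ1 microscope at 37°C and 5% CO2 after compound addition.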

[1] = 12 h, 1 µM, compound concentration 1 uM, replicate 1
[2] = 12 h, 1 µM, compound concentration 1 uM, replicate 2
[3] = 12 h, 10 µM, compound concentration 10 uM, replicate 1
[4] = 12 h, 10 µM, compound concentration 10 uM, replicate 2
[5] = 24 h, 1 µM, compound concentration 1 uM, replicate 1
[6] = 24 h, 1 µM, compound concentration 1 uM, replicate 2
[7] = 24 h, 10 µM, compound concentration 10 uM, replicate 1
[8] = 24 h, 10 µM, compound concentration 10 uM, replicate 2
[9] = 48 h, 1 µM, compound concentration 1 uM, replicate 1
[10] = 48 h, 1 µM, compound concentration 1 uM, replicate 2
[11] = 48 h, 10 µM, compound concentration 10 uM, replicate 1
[12] = 48 h, 10 µM, compound concentration 10 uM, replicate 2

SMILES: Cc1ccccc1C(=O)Nc1ccc(C(=O)N2CCCC(N(C)C)c3ccccc32)cc1.Cl (centres undefined)
- Population Apoptotic (%) [1]: 52%
- Population Fragmented Nuclei (%) [1]: 16%
- Population Healthy Nuclei (%) [1]: 71%
- Population Hoechst High Intensity Objects (%) [1]: 0%
- Population Membrane Permeable-Phenotype (%) [1]: 0%
- Population Mitochondria Different-Phenotype (%) [1]: 5%
- Population Mitotic Cells (%) [1]: 47%
- Population Normal (%) [1]: 100%
- Population Pyknosed Nuclei (%) [1]: 12%
- Population Tubulin-Different-Phenotype (%) [1]: 31%
- Total Cell Count [1]: 167
- Population Apoptotic (%) [2]: 36%
- Population Fragmented Nuclei (%) [2]: 22%
- Population Healthy Nuclei (%) [2]: 55%
- Population Hoechst High Intensity Objects (%) [2]: 1%
- Population Membrane Permeable-Phenotype (%) [2]: 10%
- Population Mitochondria Different-Phenotype (%) [2]: 3%
- Population Mitotic Cells (%) [2]: 63%
- Population Normal (%) [2]: 98%
- Population Pyknosed Nuclei (%) [2]: 21%
- Population Tubulin-Different-Phenotype (%) [2]: 45%
- Total Cell Count [2]: 155
- Population Apoptotic (%) [3]: 58%
- Population Fragmented Nuclei (%) [3]: 26%
- Population Healthy Nuclei (%) [3]: 50%
- Population Hoechst High Intensity Objects (%) [3]: 1%
- Population Membrane Permeable-Phenotype (%) [3]: 1%
- Population Mitochondria Different-Phenotype (%) [3]: 12%
- Population Mitotic Cells (%) [3]: 41%
- Population Normal (%) [3]: 98%
- Population Pyknosed Nuclei (%) [3]: 22%
- Population Tubulin-Different-Phenotype (%) [3]: 70%
- Total Cell Count [3]: 108
- Population Apoptotic (%) [4]: 45%
- Population Fragmented Nuclei (%) [4]: 29%
- Population Healthy Nuclei (%) [4]: 47%
- Population Hoechst High Intensity Objects (%) [4]: 4%
- Population Membrane Permeable-Phenotype (%) [4]: 4%
- Population Mitotic Cells (%) [4]: 54%
- Population Normal (%) [4]: 95%
- Population Pyknosed Nuclei (%) [4]: 23%
- Population Tubulin-Different-Phenotype (%) [4]: 61%
- Total Cell Count [4]: 109
- Population Apoptotic (%) [5]: 38%
- Population Fragmented Nuclei (%) [5]: 15%
- Population Healthy Nuclei (%) [5]: 76%
- Population Hoechst High Intensity Objects (%) [5]: 1%
- Population Membrane Permeable-Phenotype (%) [5]: 0%
- Population Mitochondria Different-Phenotype (%) [5]: 8%
- Population Mitotic Cells (%) [5]: 61%
- Population Normal (%) [5]: 98%
- Population Pyknosed Nuclei (%) [5]: 8%
- Population Tubulin-Different-Phenotype (%) [5]: 30%
- Total Cell Count [5]: 160
- Population Apoptotic (%) [6]: 43%
- Population Fragmented Nuclei (%) [6]: 28%
- Population Healthy Nuclei (%) [6]: 49%
- Population Hoechst High Intensity Objects (%) [6]: 5%
- Population Membrane Permeable-Phenotype (%) [6]: 8%
- Population Mitochondria Different-Phenotype (%) [6]: 2%
- Population Mitotic Cells (%) [6]: 56%
- Population Normal (%) [6]: 94%
- Population Pyknosed Nuclei (%) [6]: 21%
- Population Tubulin-Different-Phenotype (%) [6]: 50%
- Total Cell Count [6]: 157
- Population Apoptotic (%) [7]: 58%
- Population Fragmented Nuclei (%) [7]: 30%
- Population Healthy Nuclei (%) [7]: 58%
- Population Hoechst High Intensity Objects (%) [7]: 1%
- Population Membrane Permeable-Phenotype (%) [7]: 0%
- Population Mitochondria Different-Phenotype (%) [7]: 12%
- Population Mitotic Cells (%) [7]: 41%
- Population Normal (%) [7]: 98%
- Population Pyknosed Nuclei (%) [7]: 11%
- Population Tubulin-Different-Phenotype (%) [7]: 68%
- Total Cell Count [7]: 111
- Population Apoptotic (%) [8]: 57%
- Population Fragmented Nuclei (%) [8]: 37%
- Population Healthy Nuclei (%) [8]: 42%
- Population Hoechst High Intensity Objects (%) [8]: 4%
- Population Membrane Permeable-Phenotype (%) [8]: 9%
- Population Mitochondria Different-Phenotype (%) [8]: 11%
- Population Mitotic Cells (%) [8]: 42%
- Population Normal (%) [8]: 95%
- Population Pyknosed Nuclei (%) [8]: 20%
- Population Tubulin-Different-Phenotype (%) [8]: 72%
- Total Cell Count [8]: 107
- Population Apoptotic (%) [9]: 33%
- Population Fragmented Nuclei (%) [9]: 13%
- Population Healthy Nuclei (%) [9]: 79%
- Population Hoechst High Intensity Objects (%) [9]: 3%
- Population Membrane Permeable-Phenotype (%) [9]: 0%
- Population Mitochondria Different-Phenotype (%) [9]: 4%
- Population Mitotic Cells (%) [9]: 66%
- Population Normal (%) [9]: 96%
- Population Pyknosed Nuclei (%) [9]: 7%
- Population Tubulin-Different-Phenotype (%) [9]: 28%
- Total Cell Count [9]: 158
- Population Apoptotic (%) [10]: 53%
- Population Fragmented Nuclei (%) [10]: 32%
- Population Healthy Nuclei (%) [10]: 50%
- Population Membrane Permeable-Phenotype (%) [10]: 8%
- Population Mitochondria Different-Phenotype (%) [10]: 5%
- Population Mitotic Cells (%) [10]: 46%
- Population Pyknosed Nuclei (%) [10]: 17%
- Population Tubulin-Different-Phenotype (%) [10]: 54%
- Total Cell Count [10]: 155
- Population Apoptotic (%) [11]: 91%
- Population Fragmented Nuclei (%) [11]: 24%
- Population Healthy Nuclei (%) [11]: 60%
- Population Hoechst High Intensity Objects (%) [11]: 7%
- Population Membrane Permeable-Phenotype (%) [11]: 0%
- Population Mitochondria Different-Phenotype (%) [11]: 12%
- Population Mitotic Cells (%) [11]: 8%
- Population Normal (%) [11]: 92%
- Population Pyknosed Nuclei (%) [11]: 14%
- Population Tubulin-Different-Phenotype (%) [11]: 51%
- Total Cell Count [11]: 88
- Population Apoptotic (%) [12]: 73%
- Population Fragmented Nuclei (%) [12]: 43%
- Population Healthy Nuclei (%) [12]: 43%
- Population Hoechst High Intensity Objects (%) [12]: 3%
- Population Membrane Permeable-Phenotype (%) [12]: 8%
- Population Mitochondria Different-Phenotype (%) [12]: 14%
- Population Mitotic Cells (%) [12]: 26%
- Population Normal (%) [12]: 96%
- Population Pyknosed Nuclei (%) [12]: 13%
- Population Tubulin-Different-Phenotype (%) [12]: 70%
- Total Cell Count [12]: 113

From ChEMBL document CHEMBL5058577, “EUbOPEN Chemogenomics Library 2 (Multiplex)” (2022)
